Assay results: ChEMBL document CHEMBL1926565, “Synthesis, antiproliferative activities and telomerase inhibition evaluation of novel asymmetrical 1,2-disubstituted amidoanthraquinone derivatives” (Eur J Med Chem, 2012)
Calls of active or inactive are those of the source. No cut-off for these calls is given here.

Experiments:
[1] = target: Telomerase reverse transcriptase (Homo sapiens) (UniProt O14746); assay: Inhibition of telomerase activity in human H1299 cell free extract at 10 uM by modified TRAP assay
Chain of Telomerase reverse transcriptase (Homo sapiens) (O14746 whole entry): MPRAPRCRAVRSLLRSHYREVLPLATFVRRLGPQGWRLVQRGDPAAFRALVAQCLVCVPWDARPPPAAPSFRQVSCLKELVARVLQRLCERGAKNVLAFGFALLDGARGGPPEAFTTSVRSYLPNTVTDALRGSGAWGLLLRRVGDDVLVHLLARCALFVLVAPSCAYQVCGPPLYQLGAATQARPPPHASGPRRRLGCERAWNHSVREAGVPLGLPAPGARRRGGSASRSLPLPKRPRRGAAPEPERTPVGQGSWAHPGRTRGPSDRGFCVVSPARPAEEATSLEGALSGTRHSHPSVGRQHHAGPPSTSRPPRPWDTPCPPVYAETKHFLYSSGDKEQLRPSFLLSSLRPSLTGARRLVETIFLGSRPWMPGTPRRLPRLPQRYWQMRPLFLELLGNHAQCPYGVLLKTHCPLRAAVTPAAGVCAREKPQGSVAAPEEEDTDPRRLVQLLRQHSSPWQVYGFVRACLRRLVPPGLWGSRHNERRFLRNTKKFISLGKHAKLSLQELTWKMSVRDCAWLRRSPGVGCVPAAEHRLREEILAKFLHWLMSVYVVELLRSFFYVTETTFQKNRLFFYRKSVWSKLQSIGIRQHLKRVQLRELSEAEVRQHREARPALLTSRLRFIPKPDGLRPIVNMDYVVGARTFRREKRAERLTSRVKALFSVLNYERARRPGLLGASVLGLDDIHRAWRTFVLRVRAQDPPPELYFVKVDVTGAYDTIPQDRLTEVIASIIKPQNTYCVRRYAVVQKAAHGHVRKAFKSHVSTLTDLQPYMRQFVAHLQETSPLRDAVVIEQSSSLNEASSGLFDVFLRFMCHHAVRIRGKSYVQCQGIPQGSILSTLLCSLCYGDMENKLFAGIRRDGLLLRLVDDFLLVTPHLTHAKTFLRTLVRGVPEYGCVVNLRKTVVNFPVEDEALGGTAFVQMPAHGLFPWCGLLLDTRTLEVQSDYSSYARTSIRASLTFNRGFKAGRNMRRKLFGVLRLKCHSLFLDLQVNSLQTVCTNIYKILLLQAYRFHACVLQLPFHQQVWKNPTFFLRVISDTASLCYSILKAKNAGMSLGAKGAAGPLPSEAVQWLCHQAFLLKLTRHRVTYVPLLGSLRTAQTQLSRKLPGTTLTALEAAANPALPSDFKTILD
Outline: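 TRAP assay using total cell lysate from H1299 lung cancer cells as the telomerase source, with protein measured against BSA standards. Compounds tested at 10 µM. Controls were lysate without inhibitor (positive) and RNase A-treated extract without inhibitor (negative).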

[2] = test system: NCI-H322M; assay: Cytotoxicity against human NCI-H322M cells assessed as cellular growth at 10 uM; type: functional
Outline: (§1)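 Single-dose screen run by the NCI across its 60-human-tumour-cell-line panel; growth recorded for each cell line.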

[3] = test system: UO-31; assay: Cytotoxicity against human UO31 cells assessed as cellular growth at 10 uM; type: functional
[4] = test system: SF-539; assay: Cytotoxicity against human SF539 cells assessed as cellular growth at 10 uM; type: functional; outline: as §1
[5] = test system: OVCAR-4; assay: Cytotoxicity against human OVCAR4 cells assessed as cellular growth at 10 uM; type: functional; outline: as §1
[6] = test system: MDA-MB-231; assay: Cytotoxicity against human MDA-MB-231 cells assessed as cellular growth at 10 uM; type: functional; outline: as §1
[7] = test system: NCI-H226; assay: Cytotoxicity against human NCI-H226 cells assessed as cellular growth at 10 uM; type: functional; outline: as §1
[8] = test system: PC-3; assay: Cytotoxicity against human PC3 cells assessed as cellular growth at 10 uM; type: functional; outline: as §1
[9] = test system: SF-295; assay: Cytotoxicity against human SF295 cells assessed as cellular growth at 10 uM; type: functional; outline: as §1
[10] = test system: HCT-116; assay: Cytotoxicity against human HCT116 cells assessed as cellular growth at 10 uM; type: functional; outline: as §1
[11] = test system: SNB-19; assay: Cytotoxicity against human SNB19 cells assessed as cellular growth at 10 uM; type: functional
[12] = test system: OVCAR-8; assay: Cytotoxicity against human OVCAR8 cells assessed as cellular growth at 10 uM; type: functional; outline: as §1
[13] = test system: COLO 205; assay: Cytotoxicity against human COLO205 cells assessed as cellular growth at 10 uM; type: functional; outline: as §1
[14] = test system: HOP-92; assay: Cytotoxicity against human HOP92 cells assessed as cellular growth at 10 uM; type: functional; outline: as §1
[15] = test system: SN12C; assay: Cytotoxicity against human SN12C cells assessed as cellular growth at 10 uM; type: functional
[16] = test system: DU-145; assay: Cytotoxicity against human DU145 cells assessed as cellular growth at 10 uM; type: functional; outline: as §1
[17] = Growth of human H1299 cells at 100 uM 48 hrs by MTT assay; conditions: NCI-H1299, 48 h
[18] = test system: OVCAR-3; assay: Cytotoxicity against human OVCAR3 cells assessed as cellular growth at 10 uM; type: functional; outline: as §1
[19] = test system: SF-268; assay: Cytotoxicity against human SF268 cells assessed as cellular growth at 10 uM; type: functional; outline: as §1
[20] = test system: Malme-3M; assay: Cytotoxicity against human MALME-3M cells assessed as cellular growth at 10 uM; type: functional; outline: as §1
[21] = test system: SNB-75; assay: Cytotoxicity against human SNB75 cells assessed as cellular growth at 10 uM; type: functional
[22] = test system: NCI-H23; assay: Cytotoxicity against human NCI-H23 cells assessed as cellular growth at 10 uM; type: functional; outline: as §1
[23] = Cytotoxicity against human Hs 578T cells assessed as cellular growth at 10 uM; type: functional; outline: as §1
[24] = test system: SK-MEL-28; assay: Cytotoxicity against human SK-MEL-28 cells assessed as cellular growth at 10 uM; type: functional; outline: as §1
[25] = test system: SK-MEL-2; assay: Cytotoxicity against human SK-MEL-2 cells assessed as cellular growth at 10 uM; type: functional; outline: as §1
[26] = target: Telomerase reverse transcriptase (Homo sapiens) (UniProt O14746); assay: Residual activity of human TERT in H1299 cells at 100 uM after 24 hrs by SEAP reporter gene assay
[27] = test system: U-251; assay: Cytotoxicity against human U251 cells assessed as cellular growth at 10 uM; type: functional
[28] = test system: CAKI-1; assay: Cytotoxicity against human Caki1 cells assessed as cellular growth at 10 uM; type: functional; outline: as §1
[29] = test system: OVCAR-5; assay: Cytotoxicity against human OVCAR5 cells assessed as cellular growth at 10 uM; type: functional; outline: as §1
[30] = test system: A498; assay: Cytotoxicity against human A498 cells assessed as cellular growth at 10 uM; type: functional; outline: as §1
[31] = Growth of human H1299 cells at 10 uM after 48 hrs by MTT assay; conditions: NCI-H1299, 48 h
[32] = test system: A549; assay: Cytotoxicity against human A549 cells assessed as cellular growth at 10 uM; type: functional; outline: as §1
[33] = test system: HCT-15; assay: Cytotoxicity against human HCT15 cells assessed as cellular growth at 10 uM; type: functional; outline: as §1
[34] = test system: TK-10; assay: Cytotoxicity against human TK10 cells assessed as cellular growth at 10 uM; type: functional
[35] = test system: HL-60(TB); assay: Cytotoxicity against human HL-60(TB) cells assessed as cellular growth at 10 uM; type: functional; outline: as §1
[36] = test system: MOLT-4; assay: Cytotoxicity against human MOLT4 cells assessed as cellular growth at 10 uM; type: functional; outline: as §1
[37] = test system: NCI-H522; assay: Cytotoxicity against human NCI-H522 cells assessed as cellular growth at 10 uM; type: functional; outline: as §1
[38] = test system: M14; assay: Cytotoxicity against human M14 cells assessed as cellular growth at 10 uM; type: functional; outline: as §1
[39] = test system: HCC 2998; assay: Cytotoxicity against human HCC2998 cells assessed as cellular growth at 10 uM; type: functional; outline: as §1
[40] = test system: 786-0; assay: Cytotoxicity against human 786-0 cells assessed as cellular growth at 10 uM; type: functional; outline: as §1
[41] = test system: IGROV-1; assay: Cytotoxicity against human IGROV1 cells assessed as cellular growth at 10 uM; type: functional; outline: as §1
[42] = test system: SK-OV-3; assay: Cytotoxicity against human SKOV3 cells assessed as cellular growth at 10 uM; type: functional
[43] = test system: BT-549; assay: Cytotoxicity against human BT549 cells assessed as cellular growth at 10 uM; type: functional; outline: as §1
[44] = test system: HOP-62; assay: Cytotoxicity against human HOP62 cells assessed as cellular growth at 10 uM; type: functional; outline: as §1
[45] = test system: NCI-H460; assay: Cytotoxicity against human NCI-H460 cells assessed as cellular growth at 10 uM; type: functional; outline: as §1
[46] = Growth of human H1299 cells at 1 uM after 48 hrs by MTT assay; conditions: NCI-H1299, 48 h
[47] = test system: UACC-62; assay: Cytotoxicity against human UACC62 cells assessed as cellular growth at 10 uM; type: functional
[48] = test system: T47D; assay: Cytotoxicity against human T47D cells assessed as cellular growth at 10 uM; type: functional
[49] = test system: CCRF-CEM; assay: Cytotoxicity against human CCRF-CEM cells assessed as cellular growth at 10 uM; type: functional; outline: as §1
[50] = test system: MDA-MB-468; assay: Cytotoxicity against human MDA-MB-468 cells assessed as cellular growth at 10 uM; type: functional; outline: as §1
[51] = test system: SK-MEL-5; assay: Cytotoxicity against human SK-MEL-5 cells assessed as cellular growth at 10 uM; type: functional
[52] = test system: ACHN; assay: Cytotoxicity against human ACHN cells assessed as cellular growth at 10 uM; type: functional; outline: as §1
[53] = test system: EKVX; assay: Cytotoxicity against human EKVX cells assessed as cellular growth at 10 uM; type: functional; outline: as §1
[54] = test system: NCI/ADR-RES; assay: Cytotoxicity against human NCI/ADR-RES cells assessed as cellular growth at 10 uM; type: functional; outline: as §1

SMILES: Cc1ccc(C(=O)Nc2ccc3c(c2NC(=O)c2ccc(C)cc2)C(=O)c2ccccc2C3=O)cc1
- inhibition [1]: inactive
- Activity [2]: 97.74%
- Activity [3]: 66.54%
- Activity [4]: 97.26%
- Activity [5]: 104.32%
- Activity [6]: 93.29%
- Activity [7]: 91.14%
- Activity [8]: 82.91%
- Activity [9]: 110.81%
- Activity [10]: 78.55%
- Activity [11]: 103.91%
- Activity [12]: 85.43%
- Activity [13]: 108.57%
- Activity [14]: 91.21%
- Activity [15]: 98.59%
- Activity [16]: 95.93%
- growth, % of control at 100 µM [17]: 62%
- Activity [18]: 97.9%
- Activity [19]: 98.91%
- Activity [20]: 127.16%
- Activity [21]: 102.26%
- Activity [22]: 90.57%
- Activity [23]: 105.96%
- Activity [24]: 99.46%
- Activity [25]: 100.65%
- residual activity [26]: 30%
- Activity [27]: 91.73%
- Activity [28]: 94.89%
- Activity [29]: 110.18%
- Activity [30]: 124.08%
- growth, % of control at 10 µM [31]: 116%
- Activity [32]: 90.46%
- Activity [33]: 102.44%
- Activity [34]: 124.91%
- Activity [35]: 73.11%
- Activity [36]: 89.63%
- Activity [37]: 72.05%
- Activity [38]: 91.57%
- Activity [39]: 84.68%
- Activity [40]: 116.17%
- Activity [41]: 78.71%
- Activity [42]: 109.62%
- Activity [43]: 95.39%
- Activity [44]: 105.23%
- Activity [45]: 88.62%
- growth, % of control at 1 µM [46]: 100%
- Activity [47]: 87.5%
- Activity [48]: 100%
- Activity [49]: 79.02%
- Activity [50]: 104.17%
- Activity [51]: 94.04%
- Activity [52]: 112.43%

SMILES: Cc1ccc(C(=O)Nc2c(NC(=O)CCl)ccc3c2C(=O)c2ccccc2C3=O)cc1
- inhibition [1]: inactive
- Activity [2]: 95.05%
- Activity [3]: 42.91%
- Activity [4]: -31.42%
- Activity [5]: 34.52%
- Activity [6]: 24.67%
- Activity [7]: -25.3%
- Activity [8]: 6.81%
- Activity [9]: 79.7%
- Activity [10]: -54.27%
- Activity [11]: 88.4%
- Activity [12]: 8.72%
- Activity [13]: -53.43%
- Activity [14]: -68.77%
- Activity [15]: -81.02%
- Activity [53]: 88.22%
- Activity [16]: -97.56%
- growth, % of control at 100 µM [17]: 0%
- Activity [18]: -92.86%
- Activity [19]: 14.63%
- Activity [20]: -22.41%
- Activity [21]: 6.31%
- Activity [22]: -85.89%
- Activity [24]: -31.94%
- Activity [25]: 52%
- residual activity [26]: 0%
- Activity [27]: -44.02%
- Activity [29]: 109.55%
- Activity [30]: 123.78%
- growth, % of control at 10 µM [31]: 2%
- Activity [32]: -81.71%
- Activity [33]: -50.22%
- Activity [34]: 130.52%
- Activity [35]: -46.88%
- Activity [36]: -23.17%
- Activity [37]: 57.88%
- Activity [38]: -22.68%
- Activity [40]: 11.3%
- Activity [41]: 51.41%
- Activity [42]: 106.24%
- Activity [43]: 28.19%
- Activity [44]: -28.62%
- Activity [45]: 95.65%
- growth, % of control at 1 µM [46]: 103%
- Activity [47]: -67.8%
- Activity [48]: -49.46%
- Activity [54]: 72.17%
- Activity [50]: -83.42%
- Activity [51]: -98.72%
- Activity [52]: 21.92%
